This is a sample that favours compounds with a hit; in the whole collection about 3.1% have one here.
KCNK9 block: human KCNK9 channel inhibition; Q9NPC2; HEK293 KCNK9, FluxOR thallium flux fluorescence; active compounds read low; B-score at 10 µM; 1.2% of 310,000 active; AID 488922;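 active = ratio B-score over 3 SD below the library mean, with starting fluorescence within 5 SD of its mean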;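 also: negative B-score means less thallium flux so channel inhibition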
KCNK3 inh: human KCNK3 channel inhibition, primary screen; 0.84% of 340,000 active; B-score at 10 µM; O14649; CHO-KCNK3 thallium flux, FluxOR fluorescence; active compounds read low;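 active = B-score under library mean minus 4 SD, starting fluorescence ratio at most library mean plus 5 SD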;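 also: more negative B-score means stronger inhibition of thallium flux through KCNK3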
Target sequence (O14649 whole entry, looked up): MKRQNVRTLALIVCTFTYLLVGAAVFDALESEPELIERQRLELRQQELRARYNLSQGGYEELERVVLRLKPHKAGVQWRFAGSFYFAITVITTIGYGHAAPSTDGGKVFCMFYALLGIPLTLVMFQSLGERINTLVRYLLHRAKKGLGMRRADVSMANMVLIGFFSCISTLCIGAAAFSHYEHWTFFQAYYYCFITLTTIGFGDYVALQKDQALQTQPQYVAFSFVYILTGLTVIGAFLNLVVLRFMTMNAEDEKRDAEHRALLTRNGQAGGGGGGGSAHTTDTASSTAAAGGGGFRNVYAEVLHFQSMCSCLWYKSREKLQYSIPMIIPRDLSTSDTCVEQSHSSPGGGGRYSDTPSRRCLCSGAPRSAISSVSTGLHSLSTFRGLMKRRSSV
KCNQ1 inh: blocks the human KCNQ1 potassium channel; B-score at 10 µM; AID 2642; CHO-K1 KCNQ1, FluxOR thallium flux fluorescence; active compounds read high; 1.3% of 310,000 active;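 active = compounds whose thallium flux B-score, printed positive for inhibition, exceeds three library SD while starting fluorescence stays within three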;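 also: channel opened by potassium depolarization with thallium stimulus after 20 min compound exposure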
hERG protect: hERG (human) protection from proarrhythmic block; CHO-hERG, FluxOR thallium flux, dofetilide IC70 present; activation (rescue from dofetilide block), less the hit threshold, % at 10 µM; 0.51% of 310,000 active; AID 1511;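 active = activation above the mean of controls blocked by dofetilide plus 5 SD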;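 also: thallium influx through hERG after potassium depolarization seen as dye fluorescence rise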
KCNQ1 act: human KCNQ1 channel potentiation or activation. AID 2648. 0.35% of 310,000 active. CHO-K1 KCNQ1, thallium flux FluxOR fluorescence; active compounds read high. B-score at 10 µM. P51787;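 active = fluorescence ratio B-score, a plate-corrected score, at least three library SD, with initial intensity B-score within 5 SD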
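Assay system: CHO-K1 cells stably expressing KCNQ1; Medium: assay buffer with matched DMSO; Also added: K+/Tl+ depolarizing stimulus; Dosing: single dose; Timing: dye 90 min, compound 20 min, room temperature; Measured by: kinetic FluxOR thallium fluorescence, 10-s 1-Hz baseline, 110-s post-stimulus read; Read-out: peak-minus-minimum fluorescence over initial fluorescence, negative-control normalized, B-scored.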
Numbers stand for hits; 0 = inactive; - = not tested or not shown.

SMILES | KCNK9 block | KCNK3 inh | KCNQ1 inh | hERG protect | KCNQ1 act
Cc1cc(-c2ccccc2)nc(Nc2nc3c(C)cccc3c(=O)[nH]2)n1 | - | 0 | - | - | -
O=C(NC(=S)Nc1ccccc1)c1cncc(C#Cc2ccccc2)c1 | 0 | 0 | 0 | 5.8 | 0
Cc1ccc(-c2ccc(SCC(=O)N3CCc4ccccc43)nn2)cc1 | 0 | - | 0 | 0 | 0
COCCCn1c(O)c(/C=C2\N=C(C#N)C(=Nc3ccc(C)cc3)O2)sc1=S | 0 | 0 | 12 | 0 | 0
CCCCCCCCNC(CO)(CO)CO | 0 | 0 | 0 | 0 | 0
O=C(COC(=O)C12CC3CC(CC(C3)C1)C2)Nc1nc2c(F)c(F)c(F)cc2s1 | 0 | 0 | 0 | 0 | 0
N#CC(C#N)=C1C=C2C=C(N3CCCCCC3)CCC2CC1 (stereo not drawn) | 0 | 0 | 0 | 0 | 0
CN(CC(=O)Nc1cccc(F)c1)C(=O)Cn1cnc2c1c(=O)n(C)c(=O)n2C | 0 | 0 | 0 | 0 | 0
Cc1cc(O)ccc1Nc1nc(-c2sc(N)nc2C)cs1 | 0 | 0 | 0 | 0 | 0
Oc1ccccc1N=Nc1nc(-c2ccccc2)c(-c2ccccc2)[nH]1 | 0 | 0 | 10 | 0 | 0
CN(CCOc1ccccc1)C(=O)c1cc([N+](=O)[O-])cc([N+](=O)[O-])c1 | 0 | 0 | 0 | 0 | 0
CC1C/C(=N/Nc2ccc([N+](=O)[O-])cc2[N+](=O)[O-])CC(C)(C)C1 (stereo not drawn) | 0 | 0 | 7 | 0 | 0
COc1ccc(Cl)cc1C(=O)N(Cc1nc(-c2cccc(C)c2)no1)C(C)C | 0 | 0 | 0 | 0 | 0
O=C(Nc1ccc(OC(F)(F)F)cc1)Nc1cccc([N+](=O)[O-])c1 | 0 | 0 | 7 | 0 | 0
CCCCCSc1nnc2c(n1)OC(C)N(C(C)=O)c1ccccc1-2 (stereo not drawn) | 0 | -10 | 0 | 0 | 0
Cc1ccc(S(=O)(=O)c2c(C)cc(C)nc2Oc2cccc(C(F)(F)F)c2)cc1 | -7.32 | 0 | 0 | 0 | 0
Cc1c(Cl)c([N+](=O)[O-])nn1CC(=O)NCc1cccs1 | 0 | 0 | 0 | 4.8 | 0
Cc1cc(C(=O)N2CCC(Cc3ccccc3)CC2)c(C)o1 | 0 | 0 | 0 | 0 | 0
CCOc1cccc(-c2c(C(=O)N/N=C(\C)c3ccccn3)nnn2-c2nonc2N)c1 | -7 | 0 | 0 | 0 | 0
Cc1oc(-c2ccccc2Cl)nc1CN1CCCN(C(=O)c2ccco2)CC1 | 0 | 0 | 0 | 0 | 0
Cc1cccc(CS(=O)(=O)c2ncc(Cl)c(C(=O)Nc3c(C)cccc3C)n2)c1 | -6.7 | 0 | 0 | 0 | 0
Cc1ccc(SCCNC(=S)Nc2ccccc2)cc1 | 0 | 0 | 0 | 0 | 0
O=C(CN1CCN(c2ccccn2)CC1)N1c2ccccc2CCc2ccccc21 | 0 | 0 | 0 | 0 | 0
O=C(COc1ccc(F)cc1)N(Cc1ccc(Cl)cc1)C1CCS(=O)(=O)C1 (stereo not drawn) | 0 | 0 | 0 | 0 | 0
O=C(Nc1cccc(Cl)c1)Nc1cnccn1 | 0 | 0 | 0 | 0 | 0
SMILES | KCNK9 block | KCNK3 inh | KCNQ1 inh | hERG protect | KCNQ1 act
O=C(Nc1ccccc1F)NC1CC1 | 0 | 0 | 0 | 5.8 | 0
CCOCCc1c(O)nc(SC)[nH]c1=O | 0 | 0 | 0 | 0 | 8
Cc1ccc(C)c(S(=O)(=O)/N=C2\C=C(NS(=O)(=O)c3ccccc3)C(=O)c3ccccc32)c1 | 0 | 0 | 10 | 0 | 0
CC1S/C(=N/N=C/c2ccco2)N(Cc2ccccc2)C1=O (stereo not drawn) | 0 | 0 | 0 | 0 | 0
COc1cccc(CN2CCN(S(=O)(=O)c3ccc(Br)cc3)CC2)c1 | 0 | -9.71 | 0 | 0 | 0
CC(NCCC(Cc1ccccc1)c1ccco1)c1ccccc1 (stereo not drawn) | 0 | 0 | 0 | 0 | 0
Cc1ccc(C)c(NC(=S)NCCN(C2CCCCC2)C2CCCC2)c1 | 0 | 0 | 0 | 0 | 0
C/C(=N\Nc1nc(C)c(C)s1)c1ccc([N+](=O)[O-])cc1 | 0 | 0 | 0 | 30 | 19
CC(=O)Nc1ccc(N2C(C(C)=O)=NN(c3ccccc3)C2c2cccs2)cc1 (stereo not drawn) | 0 | 0 | 0 | 0 | 0
Cc1cc(C)cc(-n2ncc3c2CCCC3NC(=O)c2csnn2)c1 (stereo not drawn) | 0 | 0 | 0 | 36 | 0
CCCc1cc(-c2nc(-c3ccc(Cl)cc3)cs2)ccn1 | -6.61 | 0 | 0 | 0 | 0
CC(C)Cn1c(=S)[nH]c2cc(Cl)ccc21 | 0 | 0 | 0 | 6.9 | 0
CCc1cc2cc(C)cc(C)c2[nH]c1=S | 0 | 0 | 0 | 9.1 | 0
COc1ccc(-c2n[nH]c(C(F)(F)F)c2-c2cc3ccccc3o2)c(O)c1 | 0 | 0 | 8 | 0 | 0
N#CCCN(Cc1cccnc1)C(=S)NC(=O)C1CC1 | 0 | - | 0 | 0 | 0
CCOC(=O)C1=C(C)N=C2SC(C)C(=O)N2C1c1ccccc1 (stereo not drawn) | 0 | 0 | 0 | 0 | 0
N=C1/C(=C/c2coc3ccccc3c2=O)C(=O)N=C2SC(c3ccco3)=NN12 | 0 | 0 | 7 | 0 | 0
S=c1[nH]nc(-c2ccccn2)n1/N=C/c1ccc(-c2ccccc2Br)o1 | 0 | 0 | 0 | 14 | 0
COc1ccc(N2CCN(c3ccc(Cl)nn3)CC2)cc1 | 0 | 0 | 0 | 0 | 0
O=C(COC(=O)C1CCC(=O)N1)Nc1ccc(Oc2ccccc2)cc1 (stereo not drawn) | 0 | 0 | 0 | 33 | 0
O=C(Nc1ccccc1C(F)(F)F)c1ccsc1 | 0 | 0 | 0 | 0 | 0
Cc1cc(C)c(C(=O)c2ccc(C(=O)N3CCCCC3)cc2)c(C)c1 | 0 | 0 | 0 | 14.1 | 0
CN1CCN(c2ccccc2NC(=O)COc2ccc(Cl)cc2)CC1 | 0 | 0 | 0 | 0 | 0
O=C(Nc1nccs1)c1ccc(COc2ccccc2Br)o1 | -7.08 | 0 | 0 | 0 | 0
CC1CCN(C(=S)Nc2ccc(SC(F)F)cc2)CC1 | 0 | 0 | 0 | 0 | 0
SMILES | KCNK9 block | KCNK3 inh | KCNQ1 inh | hERG protect | KCNQ1 act
CC1CCC2(CC1)NC(=O)N(CC(=O)c1cn(CCC#N)c3ccccc13)C2=O (stereo not drawn) | 0 | 0 | 0 | 0 | 0
O=P(c1ccccc1)(c1ccccc1)N(c1ccccc1)c1ccccc1 | 0 | 0 | 7 | 0 | 0
COc1ccc(-c2csc3ncnc(N4CCN(S(=O)(=O)c5ccc(Cl)s5)CC4)c23)cc1 | 0 | 0 | 0 | 0 | 0
O=[N+]([O-])c1cnc2nc(-c3ccncc3)nn2c1O | 0 | 0 | 0 | 0 | 0
Cc1ccc(S(=O)(=O)N[C@H](C(=O)Oc2ccc3c(C(F)(F)F)cc(=O)oc3c2)c2ccccc2)cc1 | 0 | 0 | 9 | 0 | 0
COc1ccc(/C=C2\Oc3cc(OCC(=O)N4CCC[C@H]4CO)ccc3C2=O)c(OC)c1 | 0 | 0 | 0 | 0 | 0
Cc1ccc(C(=O)O)cc1N1C(=O)c2cccc3c([N+](=O)[O-])ccc(c23)C1=O | 0 | 0 | 0 | 0 | 0
Cc1nnc(SCc2cc(=O)oc3cc(O)ccc23)n1Cc1ccccc1 | 0 | 0 | 0 | 11 | 0
O=C(O)CCCCCNC(=O)c1ccccc1Br | 0 | 0 | 0 | 5.4 | 0
O=C(Nc1cccc(-c2nc3ccccc3s2)c1)c1cc(-n2cnnc2)ccc1Cl | 0 | 0 | 6 | 0 | 0

High-throughput results as filed in PubChem BioAssay.
